Measurements from PubChem BioAssay AID463073 (The Scripps Research Institute Molecular Screening Center, 2010).
Hit rate of the full screen: of about 2,000 compounds, about 10 (0.5%) were called active. The list comes from a sample in which actives are over-represented; it also holds similar structures and randomly drawn compounds. A number with no mark means an inactive call.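 Rule for the calls: active = inhibition above 30%; inactive = the rest.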 Residues, ends and D or L forms follow the SMILES beside them. *: point of attachment. Boc = CC(C)(C)OC(=O)*

target: Protein-arginine deiminase type-4 (Homo sapiens) (UniProt Q9UM07); assay: human PAD4 inhibitors, primary screen, biochemical, fluorescence polarization (AID 463073); details: recombinant PAD4, RFA probe fluorescence polarization; at 5 µM; stronger effect = higher value;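 note: 0% = PAD4 with DMSO and 100% = wells lacking PAD4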
Procedure, shortened: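 System: recombinant PAD4. Amount: PAD4 at 2 µM in dispensed buffer, before additions. Doses: single 5 µM final compound concentration. Timing: 30 min 25 °C preincubation, 5 h 37 °C labeling. Benchmarks: wells lacking PAD4 as full-inhibition control. Repeats: single well per compound. Measured by: FP, ex 525 nm, em 598 nm.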

Sequence of Protein-arginine deiminase type-4 (Homo sapiens) (Q9UM07 whole entry, looked up): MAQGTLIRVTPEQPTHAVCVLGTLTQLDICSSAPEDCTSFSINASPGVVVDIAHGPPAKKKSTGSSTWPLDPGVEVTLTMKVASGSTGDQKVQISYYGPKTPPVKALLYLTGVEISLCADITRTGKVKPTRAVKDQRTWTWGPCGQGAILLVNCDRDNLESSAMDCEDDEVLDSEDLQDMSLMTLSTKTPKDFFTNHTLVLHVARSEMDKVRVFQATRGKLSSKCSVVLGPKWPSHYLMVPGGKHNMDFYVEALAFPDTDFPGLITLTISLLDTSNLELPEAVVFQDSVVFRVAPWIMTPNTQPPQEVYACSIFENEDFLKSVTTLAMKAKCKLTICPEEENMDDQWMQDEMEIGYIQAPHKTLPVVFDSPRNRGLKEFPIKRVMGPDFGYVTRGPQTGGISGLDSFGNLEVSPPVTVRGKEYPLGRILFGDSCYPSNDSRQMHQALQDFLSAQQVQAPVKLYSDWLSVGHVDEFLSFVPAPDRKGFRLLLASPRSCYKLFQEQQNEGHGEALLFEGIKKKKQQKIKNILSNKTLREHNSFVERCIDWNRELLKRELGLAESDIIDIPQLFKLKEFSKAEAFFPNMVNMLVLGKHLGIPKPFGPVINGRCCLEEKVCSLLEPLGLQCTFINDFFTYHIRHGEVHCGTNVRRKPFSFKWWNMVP

| Structure (SMILES) | inhibition [%] |
| --- | --- |
| COc1ccc(-c2csc(-c3cccnc3)n2)cc1C | -0.79 |
| CCOc1ccc(N2C(=O)CC(NCCNc3ccc([N+](=O)[O-])cn3)C2=O)cc1 (centres undefined) | 9.78 |
| CSc1ccc(CN2CCN(CCC(C)C)C(CCO)C2)cc1 (centres undefined) | -2.67 |
| CC(C)CC(=O)Nc1ccc2oc(-c3ccncc3)nc2c1 | 1.75 |
| O=C(c1ccc(-c2ccccc2)c(F)c1)C1CCCN(C(=O)c2cncs2)C1 (centres undefined) | 3.12 |
| COc1ccc(OC)c(S(=O)(=O)N2CCCc3ccccc32)c1 | 1.48 |
| COC(=O)CN1CC(=O)N(c2ccccc2)C1=S | -0.98 |
| COc1ccc(C(=O)Nc2nc3ccccc3c(=O)[nH]2)cc1 | 0.21 |
| CC(C)CC(NC(=O)C1CCCN1C(=O)OC(C)(C)C)C(=O)NCC(N)=O (stereo not drawn) (Boc-Pro-Leu-Gly-NH2; configuration not given here) | 0.39 |
| COc1cc2c(cc1OC)C(c1ccccc1)=NCC2 | 3.38 |
| CC1(C)C(=O)OC(C(=O)c2ccc(Cl)cc2)C(C)(C)C1=O (centres undefined) | -1.03 |
| COc1cc(OC)c2c(C)c(Cl)c(=O)oc2c1 | 5.74 |
| O=P(c1ccccc1)(c1ccccc1)c1nc(-c2ccc(Cl)cc2)oc1N1CCOCC1 | 4.58 |
| O=C(CN1C(=O)c2ccccc2S1(=O)=O)Nc1ccccc1 | -2.01 |
| O=C1CC[C@@H](CN(Cc2ccccc2)Cc2cn[nH]c2-c2cc3ccccc3o2)N1 | -4.5 |
| CCOC(=O)C(NC(=O)CCC(=O)Nc1ccc(S(N)(=O)=O)cc1)C(O)c1ccccc1 (centres undefined) | -0.41 |
| CN1CCCN=C1COC(=O)C(O)(c1ccccc1)C1CCCCC1 (centres undefined) | -4.01 |
| C=CCc1cccc2cc(C(=O)Nc3ccc(CC(=O)O)cc3)c(=O)oc12 | -4.46 |
| NS(=O)(=O)c1cc2c(cc1Cl)NC(CSCc1ccccc1)=NS2(=O)=O | 0.58 |
| O=C(CSCc1ccccc1)NCCCN1CCOCC1 | -0.81 |
| COc1ccc(NC(=O)CC2C(=O)N(C)C(=S)N2Cc2ccncc2)cc1 (centres undefined) | -3.53 |
| CC1(C)C(=O)OC(/C=C\c2ccccc2)C(C)(C)C1=O (centres undefined) | -4.36 |
| CCOC(=O)c1cnc2ccccc2c1NCCO | 1.39 |
| COc1ccc(C2C3C(C)=NN=C3CC(C)(O)C2C(C)=O)cc1 (centres undefined) | -7.27 |
| CC(C)OC(=O)C1C2C=CC3(CN(CC4CCCO4)C(=O)C13)O2 (centres undefined) | 3.74 |

| Structure (SMILES) | inhibition [%] |
| --- | --- |
| Cn1c2c(c(=O)[nH]c1=O)C(c1ccc(O)cc1)C1=C(N2)c2ccccc2C1=O (centres undefined) | 4.81 |
| COc1ccc(C(=O)/C=C/c2cc(C(=O)O)cc3c2OCOC3)c(O)c1 | 3 |
| COc1cc(SC)ccc1C(=O)NC(C)C | -4.36 |
| CCCCCCCC(=O)OCC(=O)[C@@]1(O)CC[C@H]2[C@@H]3CCC4=CC(=O)CC[C@]4(C)[C@H]3[C@@H](O)C[C@@]21C | 4.58 |
| CCOc1ncnc2c1[nH]c1ccccc12 | 1.88 |
| O=C(NC(=S)Nc1nc(-c2ccccc2)cs1)c1ccco1 | 4.01 |
| Cc1cc(C)c(NC(=O)NC(=O)C(Cl)(Cl)Cl)c(C)c1 | -2.27 |
| COc1ccc(C(=O)NC(=O)NC2(C(Cl)(Cl)Cl)OCCO2)cc1 | 3.68 |
| CCOC(=O)c1ccc2[nH]c(C)c(CCC(C)=O)c(=O)c2c1 | -4.46 |
| COc1ccc(CC(=O)NCC2(c3ccc(OC)c(OC)c3)CCOCC2)cc1 | 2.08 |
| COc1ccc(C2(CCN=Cc3ccc(N(C)C)cc3)CCOC(C)(C)C2)cc1 (centres undefined) | 4.88 |
| CC(OC(=O)c1cc(=O)[nH]c2ccccc12)C(=O)c1ccccc1 (centres undefined) | -0.79 |
| COc1cc(=O)n(C)c2ccccc12 | 0.98 |
| C=CCNc1nc2c(c(=O)n(C)c(=O)n2C)n1CC(=C)C | 2.6 |
| CC(=O)CCc1c(C)c2cccc(C)c2[nH]c1=O | 2.48 |
| COC(=O)C1=NN(C(=O)c2cccc(Br)c2)C(O)(c2ccc(Cl)cc2)C1 (centres undefined) | -1.03 |
| CN(C)CCCNc1ncnc2c1cnn2-c1ccccc1 | -1.45 |
| CC(C)CC(=O)NC(NC(=O)CC(C)C)c1cccc([N+](=O)[O-])c1 | -2.91 |
| Cn1c(=O)[nH]c2nnc(-c3ccc(Cl)c(Cl)c3)nc2c1=O | 4.18 |
| CC[n+]1c(C)sc2cc(C)ccc21 | 0.78 |
| COc1ccc(NC2=C(Cl)C(=O)N(c3ccccc3)C2=O)c(OC)c1 | 7.44 |
| Cc1ccc(S(=O)(=O)NC(C(=O)Oc2ccc3c(C(F)(F)F)cc(=O)oc3c2)c2ccccc2)cc1 (centres undefined) | 6.06 |
| CNS(=O)(=O)c1ccc(C)cc1 | -0.67 |
| COCCOC(=O)C1=C(N)OC2=C(C(=O)CCC2)C1c1cccnc1 (centres undefined) | 1.53 |
